From ChEMBL document CHEMBL1926568, “Synthesis, biological evaluation and mechanistic studies of totarol amino alcohol derivatives as potential antimalarial agents” (Bioorg Med Chem, 2012)
Active and inactive are the calls of the source. The rule behind the calls is not given here.

Columns and labels:
[1] = tested on: Plasmodium falciparum; test: Antiplasmodial activity against chloroquine-sensitive Plasmodium falciparum D10 after 48 hrs by lactate dehydrogenase assay; format: functional, organism-based; details: D10, 48 h
How it was run: (§1)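 P. falciparum D10 (CQ-sensitive) and K1 (CQ-resistant) kept in continuous in vitro culture, synchronized with 5% D-sorbitol at ring stage when needed; growth read by parasite lactate dehydrogenase assay; each compound run in duplicate on two separate occasions.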

[2] = tested on: Plasmodium falciparum; test: Antiplasmodial activity against chloroquine-resistant Plasmodium falciparum K1 after 48 hrs by lactate dehydrogenase assay; format: functional, organism-based; details: K1, 48 h; how it was run: as §1
[3] = tested on: Plasmodium falciparum; test: Resistance index, ratio of IC50 for chloroquine-resistant Plasmodium falciparum K1 to IC50 for chloroquine-sensitive Plasmodium falciparum D10; format: functional
How it was run: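 Resistance index computed as IC50 (K1)/IC50 (D10), both from the pLDH assay, each run in duplicate on two separate occasions.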

[4] = tested on: CHO; test: Cytotoxicity against CHO cells after 48 hrs by MTT assay; format: cell-based; details: Cricetulus griseus
How it was run: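 CHO cells in DMEM:Ham's (1:1) with 10% heat-inactivated FCS and gentamicin, 37 °C, 5% CO2; 1×10^4 cells/well seeded 24 h, then serial dilutions from DMSO stocks (100–0.01 µg/ml) for 48 h, with medium and DMSO controls.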

[5] = Selectivity index, ratio of IC50 for CHO cells to IC50 for chloroquine-sensitive Plasmodium falciparum D10; format: toxicity, cell-based; details: hamster, CHO cells (cytotoxicity) versus Plasmodium falciparum D10; read-out: Ratio IC50
[6] = Selectivity index, ratio of IC50 for CHO cells to IC50 for chloroquine-resistant Plasmodium falciparum K1; format: toxicity, cell-based; details: hamster, CHO cells (cytotoxicity) versus Plasmodium falciparum K1; read-out: Ratio IC50
[7] = Cytotoxicity in un-parasitized erythrocytes assessed as morphological changes at 6.25 ug/ml after 48 hrs by phase contrast microscopy; format: cell-based; details: erythrocyte
How it was run: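 Unparasitized erythrocytes (hematocrit 2%) held 48 h with 6.25 µg/ml compound (diluted from 100 µg/ml stocks), then fixed with 1% glutaraldehyde in paraformaldehyde; cell shape of 20 µl samples examined by phase-contrast light microscopy at ×1000.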

[8] = tested on: Plasmodium falciparum; test: Antiplasmodial activity against Plasmodium falciparum schizonts assessed as parasitemia at IC50 concentration treated until all schizonts had burst and invasion was assumed to have occurred by Giemsa staining-based microscopy (reference value: 8.83%); format: functional
[9] = tested on: Plasmodium falciparum; test: Antiplasmodial activity against Plasmodium falciparum schizonts assessed as change in parasitemia at IC50 concentration treated until all schizonts had burst and invasion was assumed to have occurred by Giemsa staining-based microscopy relative to control; format: functional
[10] = tested on: Erythrocyte; test: Induction of [3H]-chloroquine accumulation in erythrocytes infected with chloroquine-resistant Plasmodium falciparum K1 trophozoites at 5 uM pre-incubated for 15 mins before exposure to [3H]-chloroquine measured after 1 hr by liquid scintillation counting relative to control; format: functional
How it was run: (§2)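 Synchronized K1-infected erythrocytes at trophozoite stage (1% hematocrit, 5% parasitemia) preincubated with test compound 15 min at 37 °C, then 4 nM 3H-CQ for 1 h at 37 °C; cells spun through dibutylphthalate, pellet digested and counted by liquid scintillation; accumulation expressed relative to untreated control; verapamil 5 µM positive control.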

[11] = tested on: Erythrocyte; test: Induction of [3H]-chloroquine accumulation in erythrocytes infected with chloroquine-resistant Plasmodium falciparum K1 trophozoites at 1 ug/ml pre-incubated for 15 mins before exposure to [3H]-chloroquine measured after 1 hr by liquid scintillation counting relative to control; format: functional, cell-based; how it was run: as §2

| Compound | IC50 [1] | IC50 [2] | Ratio IC50 [3] | IC50 [4] | selectivity ratio [5] | selectivity ratio [6] | Activity [7] | Activity [8] | Activity [9] | fold change (FC) [10] | Activity [11] |
| --- | --- | --- | --- | --- | --- | --- | --- | --- | --- | --- | --- |
| Oc1cccc2ccccc12 [1-NAPHTHOL] | 56.5 µM | – | – | – | – | – | – | – | – | – | – |
| c1ccc(OCC2CO2)cc1 (stereo unspecified) | 77 µM | – | – | – | – | – | – | – | – | – | – |
| CC(C)c1c(O)ccc2c1CC[C@H]1C(C)(C)CCC[C@]21C [TOTAROL] | 11.8 µM | 11.7 µM | 0.99 | 170 µM | 14.5 | 14.6 | – | – | – | – | – |
| CC(C)c1c(OCC(O)CNCc2ccccc2)ccc2c1CC[C@H]1C(C)(C)CCC[C@]21C (stereo partly specified) | 6.47 µM | 0.65 µM | 0.1 | 14.4 µM | 2.2 | 22.3 | Non-toxic | 8.31% | -0.52% | – | – |
| CN1CCN(CC(O)COc2ccccc2)CC1 (racemic) | > 100 µM | – | – | – | – | – | – | – | – | – | – |
| CC(C)c1c(OCC(O)CN2CCN(c3ccccc3)CC2)ccc2c1CC[C@H]1C(C)(C)CCC[C@]21C (stereo partly specified) | 2.56 µM | 1.81 µM | 0.71 | 105 µM | 41.2 | 58.1 | – | – | – | – | – |
| CC(C)NCC(O)COc1ccc2c(c1C(C)C)CC[C@H]1C(C)(C)CCC[C@]21C (stereo partly specified) | 1.05 µM | 0.17 µM | 0.14 | 1.28 µM | 1.2 | 8.7 | Non-toxic | 5.43% | -3.4% | – | – |
| COc1ccc(CCN(C)CCCC(C#N)(c2ccc(OC)c(OC)c2)C(C)C)cc1OC (stereo unspecified) | – | – | – | – | – | – | – | – | – | >3 | – |
| CC(C)c1c(OCC(O)CN2CCCCC2)ccc2c1CC[C@H]1C(C)(C)CCC[C@]21C (stereo partly specified) | 1.08 µM | 0.75 µM | 0.7 | 2.99 µM | 2.8 | 4 | – | – | – | – | – |
| CC(C)c1c(OCC(O)CN2CCN(C)CC2)ccc2c1CC[C@H]1C(C)(C)CCC[C@]21C (stereo partly specified) | 1.36 µM | 1.39 µM | 1.03 | 3.73 µM | 2.7 | 2.7 | Toxic | – | – | – | Active |
| CC(C)c1c(OCC(O)CN2CCN(c3ccccc3Cl)CC2)ccc2c1CC[C@H]1C(C)(C)CCC[C@]21C (single isomer, unassigned) | 3.25 µM | 0.94 µM | 0.23 | 186 µM | 57.3 | 207 | – | – | – | – | – |
| CC(C)c1c(OCC2CO2)ccc2c1CC[C@H]1C(C)(C)CCC[C@]21C (stereo partly specified) | 10.3 µM | 14 µM | 1.36 | – | – | – | – | – | – | – | – |
| CCOc1ccccc1N1CCN(CC(O)COc2ccc3c(c2C(C)C)CC[C@H]2C(C)(C)CCC[C@]32C)CC1 (stereo partly specified) | 1.62 µM | 1.01 µM | 0.62 | 183 µM | 113 | 181 | – | – | – | – | – |
| CN1CCN(CC(O)COc2ccc3ccccc3c2)CC1 (racemic) | 42.9 µM | 8.21 µM | 0.19 | 149 µM | 3.5 | 18.1 | – | – | – | – | – |
| CCN(CC)CC(O)COc1ccc2c(c1C(C)C)CC[C@H]1C(C)(C)CCC[C@]21C (stereo partly specified) | 0.61 µM | 0.63 µM | 1.04 | 7.73 µM | 12.7 | 12.2 | – | – | – | – | – |
| CC(C)c1c(OCC(O)CN2C(=O)c3ccccc3C2=O)ccc2c1CC[C@H]1C(C)(C)CCC[C@]21C (stereo partly specified) | 9.55 µM | 48.3 µM | 5.06 | – | – | – | – | – | – | – | – |
| Oc1ccccc1 [PHENOL] | > 100 µM | – | – | – | – | – | – | – | – | – | – |
| CC(C)c1c(OCC(O)CN2CCOCC2)ccc2c1CC[C@H]1C(C)(C)CCC[C@]21C (mixture of isomers) | 2.07 µM | 0.56 µM | 0.27 | 5.61 µM | 2.7 | 10 | – | – | – | – | – |
| Oc1ccc2ccccc2c1 [BETANAPHTHOL] | > 100 µM | – | – | – | – | – | – | – | – | – | – |
| CC(C)NCC(O)COc1cccc2ccccc12 (racemic) [PROPRANOLOL] | – | – | – | – | – | – | – | 5.35% | -3.48% | – | – |
| OC(CNCc1ccccc1)COc1ccc2ccccc2c1 (racemic) | 6.77 µM | 13.5 µM | 2 | 123 µM | 18.2 | 9.1 | – | – | – | – | – |
| OC(CNCc1ccccc1)COc1cccc2ccccc12 (racemic) | 5.18 µM | 0.73 µM | 0.14 | 8.27 µM | 1.6 | 11.2 | – | 10.24% | 1.41% | – | – |
| CN1CCN(CC(O)COc2cccc3ccccc23)CC1 (racemic) | 41.8 µM | 7.23 µM | 0.17 | 261 µM | 6.2 | 36.1 | – | – | – | – | – |
| OC(COc1cccc2ccccc12)CN1CCN(c2ccccc2Cl)CC1 (racemic) | > 100 µM | – | – | – | – | – | – | – | – | – | – |
| c1ccc2c(OCC3CO3)cccc2c1 (stereo unspecified) | > 100 µM | – | – | – | – | – | – | – | – | – | – |
| CC(C)c1c(OCC(O)CN2CCN(c3ccnc4cc(Cl)ccc34)CC2)ccc2c1CC[C@H]1C(C)(C)CCC[C@]21C (single isomer, unassigned) | 1.42 µM | 0.93 µM | 0.64 | 94.2 µM | 67.3 | > 100 | – | – | – | – | – |
